Screening results (PubChem BioAssay)
Mot1-301 SUMO – yeast Mot1-301 growth rescue at high temperature, primary screen, SUMOylation pathway inhibitor project, S. cerevisiae, ATP luminescence, 38.5C; growth rescue, % at 18.8 µM; actives 1% (n = 320,000); AID 2716, 2010; S. cerevisiae Mot1-301 growth rescue; percent above DMSO median, 100 means doubled;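 active means every valid replicate shows activation above 250% relative to neutral control wells; inactive means the rest, any valid replicate at or below 250%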;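 further: OY570 slx delta 5 strain wells were the positive control but not used for scaling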
Efflux pump mplx – inhibitors of Candida efflux pumps in yeast, primary screen, S. cerevisiae, Nile Red, multiplex. S. cerevisiae Candida pump triplex. inhibition, % at 10 µM. actives 0.44% (n = 330,000);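 active means plate passing quality check with inhibition over a set limit, or well fluorescence over plate mean plus 4 SD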;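 further: Nile Red retained in pooled yeast measured as flow cytometry median fluorescence; 0% = buffer negative control and 100% = Enniatin B positive control; higher means more Nile Red kept so more efflux inhibition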
WT yeast gro inh – growth inhibition of WT strain, primary screen, mitochondrial fusion inhibitor project, WT and mutant strains, chemical genetic; inhibition, % at 10 µM; mitochondrial fusion phenotypic screen; actives 2.1% (n = 190,000); AID 1362, 2008; in the data active means inhibition above about 58%; tested in S. cerevisiae
CSC inhib – cancer stem cell viability inhibitors, primary screen, luminescence | cancer stem cell-like cells viability | inhibition, % at 7.5 µM | actives 1.1% (n = 300,000) | AID 2717, 2010; in the data active means inhibition above about 75%; inconclusive means no clear call, values can overlap the other calls; tested in HMLE shEcad cells
T cruzi inh – inhibitors of intracellular T. cruzi growth, primary screen, luminescence, NIH3T3 host cells. T. cruzi beta-gal in NIH3T3, 90 h. actives 1.4% (n = 300,000). AID 1885, 2009. inhibition, % (concentration not given with the values);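 active means mean inhibition across valid replicates above about 55%, limit read from the data; inconclusive means mean below that limit but half or more replicates reach it; inactive means mean below it, under half of replicates reach it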;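 further: signal also drops with host cell toxicity which is not excluded here; 0% = plate median of DMSO wells and 100% = zero luminescence signal; higher percent means less beta-gal luminescence so fewer parasites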
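Incubation – ≥90 h infection period, 3 h prior cell attachment · System – NIH/3T3 fibroblasts plus reporter T. cruzi · Doses – compound pinned at 50 nL/well, DMSO · Read-out basis – percent inhibition of parasite-derived β-gal signal · Signal – luminescent β-galactosidase signal after 60 min lysis · Also added – 5000 T. cruzi trypomastigotes/well · Medium – Low-serum DMEM with 2% FBS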
Beta cell apopt – inhibitors of cytokine-induced beta cell apoptosis, primary screen, luminescence. protection from apoptosis, % (no concentration beside the values). actives 0.8% (n = 300,000). INS-1E cytokine-induced death, ATP luminescence, 48 h; percent of positive-control rescue, neutral wells zero;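 active means Every replicate reaches about 75%, or at least half do and their mean reaches it too, limit read from the data; inconclusive means At least half of replicates reach the limit but their mean does not; inactive means Under half of replicates reach the limit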;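 further: 0% = cytokine-treated negative control wells and 100% = positive control rescue; higher means more ATP so stronger rescue from cytokine killing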
* marks the source's active call; other numbers are inactive results; ? = inconclusive; . = no result shown. Rows were chosen to be rich in hits. Some 4.8% of all compounds tested hit in one or more screens of this group.

SMILES | Mot1-301 SUMO | Efflux pump mplx | WT yeast gro inh | CSC inhib | T cruzi inh | Beta cell apopt
COC(=O)c1c(NC(=O)CN2C(=O)NC3(CCC(C(C)(C)C)CC3)C2=O)sc2c1CCCCC2 (configuration not stated) | -6 | 0 | 6 | 11 | 58* | 15
Cc1cccc(C)c1OCC(O)CN1CCC(CN2C(=O)c3cccc4cccc(c34)C2=O)CC1 (configuration not stated) | -22 | 0 | 42 | -5 | 44 | 26
CC(C)C[C@H]1CN=C(Nc2ccccc2)N1CCc1ccc(F)cc1 | -2 | 0 | . | 1 | . | 90*
O=[N+]([O-])c1ccc(/C=N/n2c(CO)nc3ccccc32)s1 | -20 | 0 | 11 | 0 | 67* | 81*
O=C(O)c1cccc(Nc2ncnc3sccc23)c1 | -17 | 0 | 2 | 14 | 3 | .
COc1ccccc1C(=O)Nc1nnc(SCC(=O)Nc2ccc3c(c2)oc2ccccc23)s1 | 0 | 0 | 3 | 13 | 22 | -1
CCN(CCCNC(=O)CCn1c(=S)[nH]c2cc3c(cc2c1=O)OCO3)c1cccc(C)c1 | -1 | 0 | . | -10 | 32 | 10
C/C(Cn1cnc([N+](=O)[O-])n1)=N\NC(=O)c1ccccc1F | -13 | 0 | -6 | 0 | 75* | -8
CC(C)=CCc1cc([C@@H]2CC(=O)c3ccc(O)c(CC=C(C)C)c3O2)ccc1O | -24 | 1 | . | -8 | 2 | -4
C/C(=N\NC(N)=S)C1=CCC2C3CC[C@H]4CC(O)CC[C@]4(C)C3CC[C@]12C (some centres not stated) | 348* | 0 | . | . | 60* | .
COc1ccc(S(=O)(=O)NCC(c2cccnc2)N2CCN(Cc3ccccc3)CC2)cc1 (configuration not stated) | 21 | 0 | . | 6 | 55* | 7
CCCCN(C(=O)/C=C/c1ccco1)c1c(N)n(CCC)c(=O)[nH]c1=O | -12 | 0 | -9 | -8 | -11 | -5
CC1=CS(=O)(=O)CC1Sc1nc(C)n[nH]1 (configuration not stated) | 15 | 0 | -7 | 32 | -1 | 1
COc1ccc(C(CCNCc2ccc(OC(C)C)cc2)C(C)C)cc1 (configuration not stated) | 35 | 0 | . | 35 | 33 | 57
Cc1ccc(C(=O)Nc2ccccc2-c2ccccc2)cc1S(=O)(=O)Nc1cccc(C)c1C | 194 | 0 | 38 | 23 | 62* | 18
CCOc1ccc(S(=O)(=O)N2CCCCC2)cc1NC(=O)CC1OC(=O)c2ccccc21 (configuration not stated) | -1 | 0 | . | -3 | -2 | .
Cc1ccc(-c2nc3c(=O)n(C)c4ccccc4c3o2)cc1 | -6 | 0 | 3 | -14 | 22 | -4
Cc1[nH]n(C(N)=S)c(=O)c1N=Nc1ccc(S(=O)(=O)N2CCCCCC2)cc1 | 11 | 0 | 68* | -5 | -1 | 7
CCc1ccc(OCC(=O)N2c3ccccc3CCc3ccccc32)cc1 | -9 | 0 | 81* | 29 | 16 | -2
C=C(C(=O)c1ccccc1)C(C(=C)C(=O)c1ccccc1)c1ccc(OC)cc1 | -3 | 0 | . | 59 | 55* | 111*
CCc1cc2c(=O)nc3n(c2s1)Cc1ccccc1/C3=C(/O)c1ccccc1Cl | 818 | 0 | -1 | . | 17 | 89*
Cc1ccc(-n2cc(CN3CCC(CO)(Cc4cccc(C(F)(F)F)c4)CC3)cn2)cc1 | -13 | 0 | 93* | 61 | 61* | 11
COc1ccc(CNC(=O)COc2cc3c(c4oc(=O)cc(C)c24)CCC(C)(C)O3)cc1OC | 334* | 0 | . | -13 | -12 | 0
CCOc1cc(/C=N/N=C(N)N)ccc1OCc1ccc(Cl)cc1 | 12 | 0 | 52 | 106* | 31 | 16
CC1(C)CC(=O)C2=C(C1)Nc1ncnn1C2c1cccs1 (configuration not stated) | -9 | 0 | 6 | -20 | -1 | -1
O=S(=O)(CCSc1ccc(C(F)(F)F)cn1)c1ccc(Cl)cc1 | 10 | 0 | . | 2 | -12 | -1
O=C(CCNS(=O)(=O)c1ccccc1)OCC(=O)c1ccc(Br)cc1 | 46 | 0 | . | -10 | -15 | -5
O=C1c2ccccc2NC(c2ccc(Br)s2)N1O (configuration not stated) | 25 | 0 | . | 10 | -10 | 11
